Source: ChEMBL document CHEMBL2150894, “Synthesis and anti-staphylococcal activity of new 4-diazopyrazole derivatives” (2012)
In brackets after ≈: the same amount, converted by molar mass. Activity calls are given as the source filed them. The rule behind the calls is not given here.

Columns and labels:
Assay type in all cases: functional
[1] = test system: Staphylococcus aureus; test: Antibacterial activity against Staphylococcus aureus isolate 712 obtained from veterinary sample after 24 hrs by broth microdilution method; conditions: isolate 712, 24 h
In short: (§1)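 Broth microdilution in Mueller Hinton broth with twofold serial dilutions spanning 50 to 0.001. Each well received inoculum from a 24 h culture containing about 10⁶ cfu mL⁻¹, then incubated at 37 °C for 24 h. MIC was the lowest concentration whose OD570 matched the broth-only negative control. Veterinary isolates came from milk and food samples (IZS Sicily collection).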

[2] = test system: Staphylococcus aureus; test: Antibacterial activity against Staphylococcus aureus isolate 708 obtained from veterinary sample after 24 hrs by broth microdilution method; conditions: isolate 708, 24 h; in short: as §1
[3] = test system: Staphylococcus aureus; test: Antibacterial activity against Staphylococcus aureus isolate 723 obtained from veterinary sample after 24 hrs by broth microdilution method; conditions: isolate 723, 24 h; in short: as §1
[4] = test system: Staphylococcus aureus; test: Antibacterial activity against Staphylococcus aureus ATCC 29213 after 24 hrs by broth microdilution method; conditions: ATCC 29213, 24 h; in short: as §1
[5] = test system: Staphylococcus aureus; test: Antibacterial activity against Staphylococcus aureus ATCC 6538 after 24 hrs by broth microdilution method; conditions: ATCC 6538, 24 h; in short: as §1
[6] = test system: Staphylococcus aureus; test: Antibacterial activity against Staphylococcus aureus ATCC 25923 after 24 hrs by broth microdilution method; conditions: ATCC 25923, 24 h; in short: as §1
[7] = test system: Staphylococcus aureus; test: Antibacterial activity against Staphylococcus aureus isolate 722 obtained from veterinary sample after 24 hrs by broth microdilution method; conditions: isolate 722, 24 h; in short: as §1
[8] = test system: Staphylococcus aureus; test: Antibacterial activity against Staphylococcus aureus isolate 357 obtained from veterinary sample after 24 hrs by broth microdilution method; conditions: isolate 357, 24 h; in short: as §1
[9] = test system: Staphylococcus aureus; test: Antibacterial activity against Staphylococcus aureus isolate 100 obtained from veterinary sample after 24 hrs by broth microdilution method; conditions: isolate 100, 24 h; in short: as §1
[10] = test system: Staphylococcus aureus; test: Antibacterial activity against Staphylococcus aureus ATCC 29213 by NCCLS method
[11] = test system: Staphylococcus aureus; test: Antibacterial activity against Staphylococcus aureus ATCC 25923 assessed as inhibition of biofilm formation at 3.1 ug/mL
[12] = test system: Staphylococcus aureus; test: Antibacterial activity against Staphylococcus aureus ATCC 29213 assessed as inhibition of biofilm formation at 3.1 ug/mL
[13] = test system: Staphylococcus aureus; test: Antibacterial activity against Staphylococcus aureus isolate 708 obtained from veterinary sample assessed as inhibition of biofilm formation at 3.1 ug/mL
[14] = test system: Staphylococcus epidermidis; test: Antibacterial activity against Staphylococcus epidermidis RP62A
[15] = test system: Staphylococcus aureus; test: Antibacterial activity against Staphylococcus aureus ATCC 29213 assessed as inhibition of biofilm formation at 25 ug/mL
[16] = test system: Staphylococcus aureus; test: Antibacterial activity against methicillin-resistant Staphylococcus aureus ATCC 43866 assessed as inhibition of biofilm formation at 25 ug/mL
[17] = test system: Staphylococcus aureus; test: Antibacterial activity against methicillin-resistant Staphylococcus aureus clinical isolate
[18] = test system: Staphylococcus aureus; test: Antibacterial activity against methicillin-resistant Staphylococcus aureus ATCC 43866
[19] = test system: Staphylococcus aureus; test: Antibacterial activity against Staphylococcus aureus ATCC 29213
In short: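 Broth microdilution: twofold serial dilutions of compound (range 50 to 0.001) in Mueller Hinton broth, each well inoculated with bacterial suspension from a 24 h culture containing ~10⁶ cfu/mL. Incubated 37 °C for 24 h.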

[20] = test system: Staphylococcus epidermidis; test: Antibacterial activity against Staphylococcus epidermidis RP62A assessed as inhibition of biofilm formation at 25 ug/mL
[21] = test system: Staphylococcus epidermidis; test: Antibacterial activity against Staphylococcus epidermidis RP62A assessed as inhibition of biofilm formation

SMILES | MIC [1] [µg/mL] | MIC [2] [µg/mL] | MIC [3] [µg/mL] | MIC [4] [µg/mL] | MIC [5] [µg/mL] | MIC [6] [µg/mL] | MIC [7] [µg/mL] | MIC [8] [µg/mL] | MIC [9] [µg/mL] | other results
COc1ccc(NC(=O)[N-]c2c([N+]#N)c(C)nn2C)c([N+](=O)[O-])c1 | > 50 | > 50 | > 50 | > 50 | > 50 | > 50 | > 50 | > 50 | > 50 | 
Cc1nn(C)c([N-]C(=O)Nc2ccccc2)c1[N+]#N | 50 (≈ 195 µM) | 25 (≈ 97.6 µM) | 6.2 (≈ 24.2 µM) | 12.5 (≈ 48.8 µM) | 12.5 (≈ 48.8 µM) | 12.5 (≈ 48.8 µM) | 25 (≈ 97.6 µM) | 6.2 (≈ 24.2 µM) | 12.5 (≈ 48.8 µM) | 
CO[C@H]1/C=C/O[C@@]2(C)Oc3c(C)c(O)c4c(O)c(c(/C=N/N5CCN(C)CC5)c(O)c4c3C2=O)NC(=O)/C(C)=C\C=C\[C@H](C)[C@H](O)[C@@H](C)[C@@H](O)[C@@H](C)[C@H](OC(C)=O)[C@@H]1C [RIFAMPIN] | 0.3 (≈ 0.365 µM) | 0.07 (≈ 0.0851 µM) | 1.25 (≈ 1.52 µM) | 0.015 (≈ 0.0182 µM) | 0.015 (≈ 0.0182 µM) | 0.015 (≈ 0.0182 µM) | 0.6 (≈ 0.729 µM) | 0.015 (≈ 0.0182 µM) | 0.07 (≈ 0.0851 µM) | MIC [10]: 0.008 µg/mL (≈ 0.00972 µM)
Cc1nn(C)c([N-]C(=O)Nc2ccc(OCc3ccccc3)cc2[N+](=O)[O-])c1[N+]#N | > 50 | > 50 | > 50 | > 50 | > 50 | > 50 | > 50 | > 50 | > 50 | 
Cc1nn(C)c([N-]C(=O)c2ccc([N+](=O)[O-])cc2)c1[N+]#N |  |  |  |  |  |  |  |  |  | MIC [14]: 1.5 µg/mL (≈ 5.24 µM); inhibition at 25 µg/mL [15]: 69.7%; inhibition at 25 µg/mL [16]: 69.7%; MIC [17]: 2 µg/mL (≈ 6.99 µM); MIC [18]: 1.5 µg/mL (≈ 5.24 µM); MIC [19]: 1.5 µg/mL (≈ 5.24 µM); inhibition at 25 µg/mL [20]: 69.7%
Cc1nn(C)c([N-]C(=O)c2ccc(Cl)cc2Cl)c1[N+]#N |  |  |  |  |  |  |  |  |  | inhibition [21]: Active; MIC [14]: 1.5 µg/mL (≈ 4.84 µM); MIC [17]: 2 µg/mL (≈ 6.45 µM); MIC [18]: 1.5 µg/mL (≈ 4.84 µM); MIC [19]: 1.5 µg/mL (≈ 4.84 µM)
CCCCOc1ccc(NC(=O)[N-]c2c([N+]#N)c(C)nn2C)c([N+](=O)[O-])c1 | > 50 | > 50 | > 50 | > 50 | > 50 | > 50 | > 50 | > 50 | > 50 | 
Cc1nn(C)c([N-]C(=O)c2ccc(Cl)cc2)c1[N+]#N |  |  |  |  |  |  |  |  |  | MIC [14]: 1.5 µg/mL (≈ 5.44 µM); inhibition at 25 µg/mL [15]: 69.7%; inhibition at 25 µg/mL [16]: 69.7%; MIC [17]: 2 µg/mL (≈ 7.25 µM); MIC [18]: 1.5 µg/mL (≈ 5.44 µM); MIC [19]: 1.5 µg/mL (≈ 5.44 µM); inhibition at 25 µg/mL [20]: 69.7%

The next lines start with results.

MIC [1] [µg/mL] | MIC [2] [µg/mL] | MIC [3] [µg/mL] | MIC [4] [µg/mL] | MIC [5] [µg/mL] | MIC [6] [µg/mL] | MIC [7] [µg/mL] | MIC [8] [µg/mL] | MIC [9] [µg/mL] | SMILES | other results
3.1 (≈ 10.3 µM) | 3.1 (≈ 10.3 µM) | 100 (≈ 332 µM) | 6.2 (≈ 20.6 µM) | 6.2 (≈ 20.6 µM) | 6.2 (≈ 20.6 µM) | 3.1 (≈ 10.3 µM) | 3.1 (≈ 10.3 µM) | > 100 | Cc1nn(C)c([N-]C(=O)Nc2ccc([N+](=O)[O-])cc2)c1[N+]#N | 
50 (≈ 173 µM) | 12.5 (≈ 43.1 µM) | 3.1 (≈ 10.7 µM) | 25 (≈ 86.3 µM) | 6.2 (≈ 21.4 µM) | 25 (≈ 86.3 µM) | 12.5 (≈ 43.1 µM) | 1.5 (≈ 5.18 µM) | 6.2 (≈ 21.4 µM) | Cc1nn(C)c([N-]C(=O)Cc2ccc(Cl)cc2)c1[N+]#N | 
25 (≈ 76.9 µM) | 6.2 (≈ 19.1 µM) | 3.1 (≈ 9.53 µM) | 6.2 (≈ 19.1 µM) | 6.2 (≈ 19.1 µM) | 6.2 (≈ 19.1 µM) | 3.1 (≈ 9.53 µM) | 6.2 (≈ 19.1 µM) | 3.1 (≈ 9.53 µM) | Cc1nn(C)c([N-]C(=O)Nc2ccc(Cl)c(Cl)c2)c1[N+]#N | 
25 (≈ 87.6 µM) | 6.2 (≈ 21.7 µM) | 6.2 (≈ 21.7 µM) | 6.2 (≈ 21.7 µM) | 6.2 (≈ 21.7 µM) | 6.2 (≈ 21.7 µM) | 6.2 (≈ 21.7 µM) | 6.2 (≈ 21.7 µM) | 3.1 (≈ 10.9 µM) | COc1ccc(CC(=O)[N-]c2c([N+]#N)c(C)nn2C)cc1 | inhibition at 3.1 µg/mL [11]: 38%; inhibition at 3.1 µg/mL [12]: 45.7%; inhibition at 3.1 µg/mL [13]: 25%
3.1 (≈ 10.7 µM) | 25 (≈ 86 µM) | 12.5 (≈ 43 µM) | 6.2 (≈ 21.3 µM) | 25 (≈ 86 µM) | 6.2 (≈ 21.3 µM) | 12.5 (≈ 43 µM) | 6.2 (≈ 21.3 µM) | 6.2 (≈ 21.3 µM) | Cc1nn(C)c([N-]C(=O)Nc2ccc(Cl)cc2)c1[N+]#N | 
1.5 (≈ 5.88 µM) | 6.2 (≈ 24.3 µM) | 3.1 (≈ 12.1 µM) | 3.1 (≈ 12.1 µM) | 3.1 (≈ 12.1 µM) | 6.2 (≈ 24.3 µM) | 6.2 (≈ 24.3 µM) | 1.5 (≈ 5.88 µM) | 3.1 (≈ 12.1 µM) | Cc1nn(C)c([N-]C(=O)Cc2ccccc2)c1[N+]#N | inhibition at 3.1 µg/mL [11]: 45.7%; inhibition [12]: inactive; inhibition [13]: inactive
